bovine MsrA act: bovine MsrA enzyme activators, primary screen, biochemical, absorbance, HTS; Methionine sulfoxide reductase A (Bos taurus); AID 602163, 2012; purified bovine MsrA, absorbance read-out; 0.3% of 360,000 active; activation, % at 10.6 µM; in the data active = activation above about 7.5%;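 also: 0% = vehicle and 100% = reference activator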
procasp3 activ: activators of human procaspase-3 D3A mutant, primary screen, biochemical, absorbance, PC-3 D3A mutant, single concentration. Caspase-3 (Homo sapiens), P42574. recombinant procaspase-3 D3A, Ac-DEVD-pNA absorbance 405 nm. activation, % at 8.5 µM. 0.11% of 330,000 active. AID 463141, 2010;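 active = activation above the mean of all tested compounds plus 3 SD, cut at about 21% in these data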;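 also: 0% = DMSO alone and 100% = DMSO wells spiked with extra 5 µM PC-3 D3A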
Target sequence (P42574 whole entry D9A/D28A/D175A): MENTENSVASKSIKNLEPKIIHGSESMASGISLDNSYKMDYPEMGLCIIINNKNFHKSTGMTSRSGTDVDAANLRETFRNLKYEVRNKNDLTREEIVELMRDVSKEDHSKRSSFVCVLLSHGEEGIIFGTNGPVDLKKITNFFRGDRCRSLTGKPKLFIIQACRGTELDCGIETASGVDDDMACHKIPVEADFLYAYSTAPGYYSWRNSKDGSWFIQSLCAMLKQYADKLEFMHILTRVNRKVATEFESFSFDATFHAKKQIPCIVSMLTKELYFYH
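Compound: 8.5 µM single point, 0.8% DMSO / Material: Autoprocessing-dead procaspase-3 D3A mutant enzyme / Timing: 1 h preincubation plus 2 h reaction at 25 °C / Medium: Zinc-free HEPES/NaCl buffer with 0.01% Triton X-100 at pH 7.4 / Technique: 405 nm absorbance of p-nitroaniline, reads at 0 and 120 min / Repeats: one well per compound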
MsrA inh: bovine MsrA enzyme inhibitors, primary screen, biochemical, absorbance, HTS. Methionine sulfoxide reductase A (Bos taurus). purified bovine MsrA, absorbance read-out. inhibition, % at 15.5 µM. 0.75% of 360,000 active; in the data active = inhibition above about 4.5%;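 also: 0% = vehicle wells with enzyme and 100% = reference inhibitor wells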
proCasp7 act: procaspase-7 activators, primary screen, counter-screen for procaspase-3 activator project, biochemical, absorbance, HTS, human | recombinant procaspase-7, Ac-DEVD-pNA absorbance 405 nm; D23A/D198A/D206A triple mutant, cannot self-cleave; scale: DMSO 0, 5 µM enzyme 100 | 0.093% of 330,000 active | activation, % at 8.5 µM | Caspase-7 (Homo sapiens), P55210;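 active = percent activation above the screen-wide mean plus 3 SD, cut at about 25% in these data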
Target sequence (P55210 whole entry D23A/D198A/D206A): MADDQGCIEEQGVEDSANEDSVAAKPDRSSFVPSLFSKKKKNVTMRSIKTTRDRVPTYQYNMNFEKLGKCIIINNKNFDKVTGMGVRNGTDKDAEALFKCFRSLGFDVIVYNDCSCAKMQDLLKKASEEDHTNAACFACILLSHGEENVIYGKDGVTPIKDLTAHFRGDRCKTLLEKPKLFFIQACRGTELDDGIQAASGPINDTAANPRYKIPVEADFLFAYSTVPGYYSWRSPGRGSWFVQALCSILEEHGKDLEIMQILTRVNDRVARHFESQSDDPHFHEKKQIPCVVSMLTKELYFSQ
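System: Procaspase-7 triple mutant (PC-7 D3A); measure: % activation from two-timepoint absorbance difference, scaled to controls; times: 1 h compound preincubation, 2 h substrate cleavage, 25 °C; also added: Ac-DEVD-pNA substrate, 400 µM as added; measured by: Epi-absorbance of released pNA at 405 nm, two timepoints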
MsrA act confirm: bovine MsrA activators, retest, confirmation, biochemical, absorbance, HTS | AID 602270, 2012 | shares compounds with bovine MsrA act | purified bovine MsrA, absorbance read-out | 12% of 1,000 active | activation, % at 10.6 µM; in the data active = activation above about 4%;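 also: enzyme coupled to thioredoxin and thioredoxin reductase with NADPH; 0% = vehicle wells and 100% = reference activator wells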
* marks the source's active call; other numbers are inactive results; / = no result given. Compounds with a hit are over-represented: about 1.2% of the library has one in this group of screens.

SMILES | bovine MsrA act | procasp3 activ | MsrA inh | proCasp7 act | MsrA act confirm
Nc1ccc(-c2nc3cc(N)ccc3o2)cc1 | -7.6 | 9.9 | 4.1 | -3.5 | /
CC(NC(=O)Cn1cccc1C(=O)c1ccccc1)c1ccccc1 (stereo not given) | 11.8* | 0.4 | 0.0 | 0.1 | -1.8
C[C@H]1CN(S(=O)(=O)C(C)(C)C)[C@@H](CCO)/C1=C\c1ccccc1 | / | / | 0.9 | / | /
Cc1cc(N2CCNC[C@@H]2C)ccc1N1CCN(Cc2ccccc2)[C@H](C)C1 | / | / | 0.4 | / | /
CCOC(=O)/C(C#N)=C/c1ccc(OC)c(OC)c1 | -2.2 | 1.6 | 0.9 | 9.0 | /
COc1cccc(-n2cn[nH]c2=S)c1 | 7.8* | -4.4 | 1.4 | -0.7 | -0.5
CC(=O)Oc1c(S(=O)(=O)c2ccccc2)c(C)nn1C(C)(C)C | 10.2* | -9.6 | -0.2 | 10.9 | -2.4
O=C(NCCCN1CCN(CCCNC(=O)c2ccc3c(c2)OCO3)CC1)c1ccc2c(c1)OCO2 | -0.7 | 2.6 | -0.9 | -2.8 | /
CCN(CC)C(=O)Cn1ncc2c1-c1ccccc1OC2 | -11.3 | -0.6 | 1.8 | 6.1 | /
Brc1ccccc1OCCN1CCOCC1 | 9.5* | 6.6 | -0.7 | 2.1 | -2.8
O=C(CN1CCCCC1)Nc1cccc(Br)c1 | 7.8* | -3.0 | 0.1 | 5.2 | -1.2
Cc1cc(N2CCN(CC(C)(C)O)C[C@H]2C)ccc1N1CCN(Cc2ccccc2)[C@@H](C)C1 | / | / | -0.9 | / | /
CCCN(C(=O)CSCC(=O)Nc1cccc(C)c1)c1c(N)n(Cc2ccccc2)c(=O)[nH]c1=O | -4.2 | 1.6 | 0.4 | -12.5 | /
Nc1ncnc(Nc2cccc(F)c2)n1 | -2.0 | -13.4 | -1.1 | 2.7 | /
CCCCCc1c(C)nc(Nc2ccc(F)cc2)[nH]c1=O | 9.8* | -1.7 | -1.0 | 9.9 | 1.0
CC1(C)Cc2c(sc3nc(-c4ccccc4)n(N)c(=O)c23)CO1 | -4.3 | -2.5 | 1.0 | -3.9 | /
COc1cc(/C=N\N=C2/SC(CC(=O)O)C(=O)N2c2ccc(O)cc2)ccc1O (stereo not given) | -7.0 | -0.6 | 3.7 | -5.7 | /
N#Cc1ccccc1CSc1nnc(-c2ccncc2)o1 | -7.8 | -8.9 | / | -0.4 | /
COc1ccc(CNCCNC(=O)c2cccs2)c(OC)c1OC | 17.6* | -4.5 | 1.4 | 12.8 | -2.0
CCOc1ccc2nc(NC(=O)c3ccco3)sc2c1 | -1.7 | -7.9 | 3.6 | 6.5 | /
Oc1c(Br)cc(Br)cc1/C=N/Nc1ccc(Cl)nn1 | -3.1 | 0.9 | -0.7 | -0.9 | /
NC(=O)CSc1nnc(-c2ccccn2)n1Cc1ccco1 | 9.0* | 11.2 | 0.7 | 6.0 | -1.8
COc1ccc(/C(C)=N/NC(=O)CNC(=O)c2ccco2)c(OC)c1 | 8.6* | 5.2 | -0.8 | 1.4 | -3.1
O=S1(=O)N[C@@H](Cc2ccccc2)COc2cccc(N3CCCC3)c21 | / | / | 0.9 | / | /
CC(=O)c1c(C)n(-c2ccc(Cl)cc2)c2ccc(O)cc12 | 7.8* | -0.9 | -0.8 | -2.1 | 0.1
SMILES | bovine MsrA act | procasp3 activ | MsrA inh | proCasp7 act | MsrA act confirm
CCOC(=O)CCCCCC(=O)Nc1ccc2c(c1)C(=O)N([C@H](C)CO)C[C@@H](C)[C@@H](CN(C)S(=O)(=O)c1ccc(C)cc1)OCCCC[C@H](C)O2 | / | / | 0.1 | / | /
Cc1cc(N2CCNC[C@@H]2C)ccc1N1CCS(=O)(=O)CC1 | / | / | 0.1 | / | /
CCCc1[nH]nc2c1C(c1cc(OC)cc(OC)c1)C(C#N)=C(N)O2 (stereo not given) | 1.6 | -11.1 | 0.2 | -11.8 | /
CC1(C(=O)Nc2ccccc2)CCN1C(=O)Cc1ccc(-c2ccccc2)cc1 (stereo not given) | 14.2* | / | 0.2 | / | 5.2*
O=C(CCSc1ccccn1)c1ccccc1 | 7.8* | -30.1 | 1.9 | -26.2 | -1.4
COC(=O)C1=C(C)N(Cc2cccc(C(F)(F)F)c2)C(=NCC2CC2)NC1c1ccc(F)cc1 (stereo not given) | / | / | -0.9 | / | /
CC(C)[C@H](NC(=O)[C@H](C)NC(=O)OC(C)(C)C)C(=O)N1CCC2CCN(Cc3ccccc3)CC21 (stereo not given in full) | / | / | 0.2 | / | /
c1ccn(-c2ccc(N3CCOCC3)cc2)c1 | 10.3* | 8.9 | -0.6 | -4.3 | -1.0
CC1(C)CNC(=O)c2sc(N3CCCCC3)nc2C1 | 8.0* | -2.9 | 0.3 | 8.9 | -2.3
COc1cc(C(=O)NCc2ccccc2)cc(Br)c1OC | 10.2* | -2.9 | 0.3 | -2.3 | -1.1
Cc1cccc(Nc2ncnc(N)n2)c1 | 13.2* | 2.1 | 2.2 | 4.8 | -1.4
CC(OC(=O)CNC(=O)C12CC3CC(CC(C3)C1)C2)C(=O)Nc1ccc(S(N)(=O)=O)cc1 (stereo not given) | 9.1* | -8.4 | -0.1 | 3.1 | 2.6
CN(C)c1cccc2c(S(=O)(=O)NCC3CCN(C(=O)C(=O)c4cccs4)CC3)cccc12 | / | / | 0.9 | / | /
CCOC(=O)C1=C(C(=O)OCC)C2N(Cc3ccc(C#N)cc3)c3ccccc3[C@@]23C[C@@H](C(=O)OC)N(S(=O)(=O)c2c(C)noc2C)C3=N1 (stereo not given in full) | / | / | 0.2 | / | /
CCCc1cc(=O)oc2c(CN3CCN(C)CC3)c(O)c(Cl)cc12 | 13.2* | -1.9 | 1.8 | -0.4 | -0.4
O=C(C(=O)N1CCC(CNC(=O)C2COc3ccccc3O2)CC1)c1cccs1 (stereo not given) | / | / | 0.5 | / | /
Cc1c(C)c2c(OCC(=O)O)cc3c(c2oc1=O)CCC(C)(C)O3 | -1.9 | 8.4 | 1.5 | 13.6 | /
CC1(C)CC(=O)C=C(c2ccc(COC(=O)c3ccc(Br)cc3)cc2)C1=O | / | / | 2.3 | / | /
CCN(CC)c1ccc2nc3ccccc3[n+](CC)c2c1 | 33.6* | -6.8 | / | -0.1 | 19.2*
c1ccc(-c2cc3c(ccc4nonc43)nn2)cc1 | -1.9 | 2.6 | 0.4 | -3.6 | /
O=C(NCCN1CCCCC1)c1ccc2c(c1)OCCO2 | 10.2* | -0.7 | -0.8 | 10.2 | -1.6
Cc1ccc(C)c(NS(=O)(=O)c2cc(C(=O)N3CCc4ccccc4C3)ccc2Cl)c1 | 8.2* | 3.6 | -0.2 | 13.0 | -1.9
COCc1[nH]nc2c1C(c1ccccc1)NC2=O (stereo not given) | / | / | 0.6 | / | /
COc1ccccc1NC(=O)COC(=O)C12CC3CC(CC(Cl)(C3)C1)C2 | 15.2* | -5.0 | -0.8 | 8.1 | -1.9
O=C1C=C(Nc2ccccc2O)c2ccccc2C1=O | 9.3* | -7.7 | 1.9 | -23.8 | 6.1*

High-throughput results from PubChem BioAssay.
